Test results reported in ChEMBL document CHEMBL1129356, “Novel 3,7-diheterabicyclo[3.3.1]nonanes that possess predominant class III antiarrhythmic activity in 1-4 day post infarction dog models: X-ray diffraction analysis of 3-[4-(1H-imidazol-1-yl)benzoyl]-7-isopropyl-3,7-diazabicyclo[3.3.1]nona ne dihydroperchlorate” (1996).

What was measured:
[1] = tested on: Canis familiaris; assay: Tested for antiarrhythmic property by measuring ability to decrease Mean blood pressure(post drug) is compared to Lidocaine using doses(3 and 6 mg/kg); assay type: functional, Canis lupus familiaris
Outline: (§1)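 Mongrel dogs (about 12–25 kg), 1–4 days after coronary occlusion infarction, under sodium pentobarbital (~30 mg/kg) with 12-lead ECG monitoring. Agents and lidocaine were given iv at 3 and 6 mg/kg. Programmed ventricular stimulation was applied at baseline, about 2–5 min after each dose, and at 30 min. SVT was defined as ≥250 beats/min lasting ≥30 s. Pre means drug-free; post means after dosing.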

[2] = tested on: Canis familiaris; assay: Tested for antiarrhythmic property by measuring ability to decrease Mean blood pressure (drug free) is compared to Lidocaine using doses(3 and 6 mg/kg).; assay type: functional, Canis lupus familiaris; outline: as §1
[3] = tested on: Canis familiaris; assay: Antiarrhythmic properties are compared to lidocaine(2) using doses(3 and 6 mg/kg). Time required for the ventricular myocardium to undergo depolarization and repolarization ((post drug); assay type: functional, Canis lupus familiaris; outline: as §1
[4] = tested on: Canis familiaris; assay: Antiarrhythmic property ventricular effective refractory period(drug free) is compared to lidocaine(2) using doses(3 and 6 mg/kg); assay type: functional, Canis lupus familiaris, Heart; outline: as §1
[5] = tested on: Canis familiaris; assay: Antiarrhythmic properties are compared to lidocaine(2) using doses(3 and 6 mg/kg). Time required for the ventricular myocardium to undergo depolarization and repolarization (drug free); assay type: functional, Canis lupus familiaris; outline: as §1
[6] = tested on: Canis familiaris; assay: (§2) Antiarrhythmic property His-Purkinje conduction time(post drug) is compared to lidocaine(2) using doses(3 and 6 mg/kg); assay type: functional, Canis lupus familiaris, His-Purkinje system; outline: as §1
[7] = tested on: Canis familiaris; assay: Antiarrhythmic property ventricular effective refractory period(post drug) is compared to lidocaine(2) using doses(3 and 6 mg/kg); assay type: functional, Canis lupus familiaris, Heart; outline: as §1
[8] = tested on: Canis familiaris; assay: Antiarrhythmic property Nonsustained ventricular tachycardia is compared to lidocaine(2) using doses(3 and 6 mg/kg); assay type: functional, Canis lupus familiaris, Heart; outline: as §1
[9] = tested on: Canis familiaris; assay: Tested for antiarrhythmic property by measuring ability to decrease heart rate(post drug) is compared to Lidocaine using doses(3 and 6 mg/kg).; assay type: functional, Canis lupus familiaris; outline: as §1
[10] = tested on: Canis familiaris; assay: as §2; assay type: functional, Canis lupus familiaris, His-Purkinje system; outline: as §1; remark: listed apart in the source
[11] = tested on: Canis familiaris; assay: Tested for antiarrhythmic property by measuring ability to decrease heart rate(drug free) is compared to Lidocaine using doses (3 and 6 mg/kg).; assay type: functional, Canis lupus familiaris; outline: as §1

In the case of `c1ccc(CN2CC3CC(C2)CN(CC2CC2)C3)cc1`, the MBP [1] is reported as 37 mmHg, the MBP [2] is reported as 130 mmHg and the QT [3] is reported as 260 ms. It also gave a VERP [4] of 160 ms, a QT [5] of 220 ms and an HV interval [6] of 50 ms. For the same compound, the VERP [7] was 230 ms, the NSVT [8] was 3 mg/kg and the HR [9] was 110 beats min-1. The HV interval [10] was 50 ms and the HR [11] was 130 beats min-1.
